Experimental data reported in ChEMBL document CHEMBL2311535, “Development of second-generation indole-based dynamin GTPase inhibitors” (J Med Chem, 2013).

Tests used:
[1] = Inhibition of sheep dyn1 after 30 mins by malachite green GTPase assay in presence of GTP; set-up: species or system Ovis aries
Outline: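 Compound (≤3% DMSO) was present for 30 min at 37 °C, shaking. The reaction was stopped with EDTA, Pi read by malachite green at 650 nm against a phosphate standard.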

[2] = Selectivity ratio of IC50 for sheep dyn1 receptor to IC50 for rat dyn2 receptor
Outline: (§1)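 Normalized conditions: 50 nM sheep brain dynI or recombinant His6 full-length rat dynII (Sf21-expressed) was preincubated with 10 μg/mL PS for 15 min at RT. Reactions then ran in Tris/NaCl/Mg²⁺/Tween buffer pH 7.4 with leupeptin, AEBSF, 300 μM GTP and compound at 37 °C, 800 rpm: 10 min for dynI, 90 min for dynII. They were stopped with EDTA, and Pi was read by malachite green. Selectivity is the ratio of the two IC50s.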

[3] = Inhibition of sheep full length dyn1 using phosphatidylserine as substrate after 10 mins by malachite green GTPase assay in presence of GTP; set-up: species or system Ovis aries; outline: as §1
Dynamin-2 = target: T1, Dynamin-2 (Rattus norvegicus, UniProt P39052); experiment: Inhibition of rat full length His6-tagged dyn2 using phosphatidylserine as substrate after 90 mins by malachite green GTPase assay in presence of GTP; outline: as §1
T1 sequence (P39052 whole entry): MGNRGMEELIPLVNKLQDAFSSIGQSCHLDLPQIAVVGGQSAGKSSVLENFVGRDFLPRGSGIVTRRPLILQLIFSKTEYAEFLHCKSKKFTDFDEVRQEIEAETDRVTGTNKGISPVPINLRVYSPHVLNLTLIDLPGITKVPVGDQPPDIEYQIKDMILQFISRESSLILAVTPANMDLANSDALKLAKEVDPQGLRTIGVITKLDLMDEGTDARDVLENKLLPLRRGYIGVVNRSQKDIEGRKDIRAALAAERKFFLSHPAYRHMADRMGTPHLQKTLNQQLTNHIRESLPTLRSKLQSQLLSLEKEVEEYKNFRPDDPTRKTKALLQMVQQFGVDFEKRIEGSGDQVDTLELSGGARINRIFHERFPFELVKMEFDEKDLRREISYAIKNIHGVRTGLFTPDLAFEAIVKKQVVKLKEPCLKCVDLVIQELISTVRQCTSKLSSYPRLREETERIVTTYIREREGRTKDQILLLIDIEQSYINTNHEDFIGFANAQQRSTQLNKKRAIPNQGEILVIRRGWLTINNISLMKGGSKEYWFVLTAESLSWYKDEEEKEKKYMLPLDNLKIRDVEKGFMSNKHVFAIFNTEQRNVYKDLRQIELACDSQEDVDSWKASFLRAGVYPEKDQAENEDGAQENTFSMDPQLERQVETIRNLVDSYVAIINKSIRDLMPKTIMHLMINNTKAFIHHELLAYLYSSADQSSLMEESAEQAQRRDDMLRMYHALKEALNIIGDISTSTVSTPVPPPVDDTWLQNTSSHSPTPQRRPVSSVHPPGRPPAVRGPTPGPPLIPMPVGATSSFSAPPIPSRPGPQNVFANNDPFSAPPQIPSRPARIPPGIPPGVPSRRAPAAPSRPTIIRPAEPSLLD

HeLa = experiment: Cytotoxicity against human HeLa cells at 30 uM after 8 hrs by trypan blue exclusion assay; type: cell-based
Outline: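 HeLa cells were treated with compound or vehicle (0.5% DMSO) for 8 h. Floating and adherent cells were pooled. Viability and membrane integrity were scored by Trypan Blue exclusion on an automated viability analyzer. Cytotoxicity (%) was normalized to drug/media background.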

Compound | IC50 ([1]; read-out: IC50) [µM] | IC50 (Dynamin-2) [µM] | further results
CCCCCCCCNC(=O)/C(C#N)=C/c1cn(CC(O)CN2CCOCC2)c2ccccc12 (centres undefined) | 18 | – | –
CCCCCCCCNC(=O)/C(C#N)=C/c1cn(CC(=O)Nc2ccc3c(c2)OCO3)c2ccccc12 | – | – | IC50 [1]: Not Active
CCCCCCCCNC(=O)/C(C#N)=C/c1cn(CCCN(C)C)c2ccccc12 | 1.3 | 16 | Ratio IC50 [2]: 2.3; IC50 [3]: 6.9 µM; Activity (HeLa): 80%
CCCCCCCCCCNCc1cn(CCCN(C)C)c2ccccc12 | – | 7.5 | –
CCCCCCCCNCc1cn(CCCN(C)C)c2ccccc12 | 2.3 | – | –
